According to the array DNA melting data of Ke et al. (doi:10.1101/2024.01.08.574731):

Key:
[1] = melting temperature; fluorescence melt of hairpins on a sequencing array, two-state fit, raised by 9.35 °C to match UV melts; settings: sodium 0.088 M
Method in brief: (§1)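 Cy3 signals were normalised both to pre-quench Cy3 and to control constructs. They came from library hairpins carrying annealed Cy3 and quencher oligos on a sequenced MiSeq flow cell, imaged in 50 mM Na-HEPES pH 8.0, 25 mM NaCl, in 2.5 °C steps up to 60 °C. Bootstrapped two-state fits gave melting temperature and folding enthalpy, and four replicates were combined by inverse variance. Fitted temperatures were then raised by 9.35 °C to match UV melts.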

[2] = folding enthalpy; higher = less favourable; fluorescence melt of hairpins on a sequencing array, two-state fit; settings: sodium 0.088 M
Method in brief: as §1

Sequence	Tm [1] [°C]	folding enthalpy [2] [kcal/mol]
GGACGCGAAAGCGTTCC ((((((....))).)))	61.8	-14.1
GCTAACGAAAGTTCGAGC ((((((....)))..)))	32.5	-14.9
GACCTTGGAAACAAGATC ((.((((....)))).))	30.6	-21
GTGTCGGGAAACCGATGC (..((((....))))..)	46	-23.8
CGCTCGCGGAAACGCGCG (((..(((....))))))	61.2	-7.4
GTTCCGGAAACGGAAC ((((((....))))))	66.3	-32.4
GACTCCGAAAGGAGGTC ((((((....))).)))	56.2	-13.5
GCCTTCCGAAAGGAGGGC (((.(((....))).)))	62.2	-37
GCGAAGCGAAAGCTATGC ((..(((....)))..))	40.7	-7.44
GTTGGCGAAAGCCCCAAC ((((((....)))..)))	22.5	-6.64
GAGCGACGAAAGTCTCTC (((.(((....))).)))	46	-29.5
GCCCGACGAAAGTCTGGC (((.(((....))).)))	55.5	-32.4
TACCAGAAATGGTA (((((....)))))	37.5	-13.3
GATGACGAAAGTCGGATC ((((((....)))..)))	34.3	-13.4
GCGATGCGAAAGCATGGC ((.((((....)))).))	64.6	-21.2
GATCTTCTAAAAGATC ((((((....))))))	42	-30.2
GAAGGAGCGAAAGCTTTC (((..(((....))))))	28.4	-9.13
GGGGTCGGAAACGGTCCC (((..((....))..)))	49.4	-37.3
GCCCTTGGAAACAAGGAC (.(((((....))))).)	40.1	-17.5
GACCTGCGAAAGCAAGTC (((.(((....))).)))	47.1	-25.3
GATCGGGTACCCGATC ((((((....))))))	64.9	-47.6
GATCAAGTTTTTGATC ((((((....))))))	45.5	-36
GGTAACTCGAAAGAGACC (((..(((....))))))	31.3	-14.5

Sequence	Tm [1] [°C]	folding enthalpy [2] [kcal/mol]
GATCATGAGGATGATC ((((((....))))))	43.7	-38.4
GCTGAAGGAAACTTTGGC ((..(((....)))..))	33	-20
GCAAGTGGAAACATTTGC ((((.((....)).))))	45.9	-29.8
GCTAGAGAAATCTAGC ((((((....))))))	50.3	-30.4
GATCGATAACTCGATC ((((((....))))))	49.3	-36.3
GATCGCCCGAAAGGGATC (((..(((....))))))	34.5	-14.6
GTGAAGCCGAAAGGCCAC (((..(((....))))))	47.8	-15.6
GAACGCGAAAGCGGTTTC ((((((....)))..)))	41.9	-10.8
GGATTCGGAAACAAATCC (((((.(....).)))))	35.8	-22.9
GGCTTCGAAAGAAAGGCC ((((((....)))..)))	43.4	-26
GATCTGATGACAGATC ((((((....))))))	48.8	-34.8
GTGTTCGAAAGAATACAC ((((((....)))..)))	42.6	-22.9
GTCCGTGGAAACGTGGAC ((((..(....)..))))	45.4	-21.5
GTAATGGGAAACTATTAC (((((.(....).)))))	34.5	-28.6
GCCCTGCGAAAGCATCGC ((..(((....)))..))	33.6	-7.06
GCCTGTGGAAACATAGGC ((((.((....)).))))	52.4	-42.2
GCAAAATCGAAAGATTGC (((..(((....))))))	38.5	-20.6
GACTGCGAAAGCAATGTC ((((((....)))..)))	44.3	-14.9
GGCCTGCGAAAGCACGCC (((.(((....))).)))	53.4	-37.6
GGCACCGAAAGGTGGGCC ((((((....)))..)))	52.6	-12.5
GTTAGGACGAAAGTCAAC (((..(((....))))))	28.8	-10.7
GCAAAGCGAAAGCTGGGC ((..(((....)))..))	55.6	-18.9
GACTGCGAAAGCAGCGTC ((((((....)))..)))	50.7	-10.3

Sequence	Tm [1] [°C]	folding enthalpy [2] [kcal/mol]
GCGTAGCGAAAGCTGAGC ((..(((....)))..))	54.4	-16
GATGTCACGAAAGTGATC (((..(((....))))))	28.4	-11.8
GGTCTGGGAAACCGGACC ((((.((....)).))))	58.6	-46.1
GATCCTTCTCAGGATC ((((((....))))))	50.9	-45
GTAGCTCGAAAGAGTAC (((.(((....))))))	36.2	-18.3
GCGATAGATCGC ((((....))))	49.7	-21.7
GGATGTGAAAACATCC ((((((....))))))	58.5	-38.3
GATCTCGGTTGAGATC ((((((....))))))	53.5	-30.5
GATCTCGAGCGAGATC ((((((....))))))	53.3	-48.4
GTAATACGAAAGTAATAC (((.(((....))).)))	34	-20.2
GCCGCGACGAAAGTCGGC (((..(((....))))))	62.4	-9.47
CGTGCACGGAAACGTACG (((..(((....))))))	33.2	-8.88
GTTGACGAAAGTCAAAC ((((((....))).)))	51.3	-13.9
GTACCGCGAAAGCGTTAC (((.(((....))).)))	42.9	-21
GATCAGTACCTGATC ((((((...))))))	48.9	-44.9
GATAGCCGAAAGGCCATC (((.(((....))).)))	39.6	-13.8
GATCGGTTGTCCGATC ((((((....))))))	57.1	-33.8
GAGCACGAAAGTGTACTC ((((((....)))..)))	37.5	-15.4
GCATGGGGAAACCTATGC ((((.((....)).))))	50.8	-39.4
GAGTTGCCGAAAGGCCTC (((..(((....))))))	34.9	-9.97
GCTAGCGAAAGCTTTAGC ((((((....)))..)))	40.5	-14
AGACCGAAAGGTCT (((((....)))))	68.6	-21.1
GATCTTGCTCAAGATC ((((((....))))))	48.3	-39.4

Sequence	Tm [1] [°C]	folding enthalpy [2] [kcal/mol]
GCCACGCGAAAGCTTGGC ((((.((....)).))))	66	-35.5
GGGAGTGGAAACGCTCTC (.(((.(....).))).)	39.7	-17.8
GATCAAGTAATTGATC ((((((....))))))	50	-32.1
GATCGAGATATCGATC ((((((....))))))	58.7	-38.2
GGTTCGAAAGAACC (((((....)))))	64.8	-28.2
GTGGCGGGAAACCGCCGC (.(((((....))))).)	66.6	-14.9
GAGATAGGAAACTATCCC (.(((((....))))).)	30.1	-16.4
GCGTCATAACGC ((((....))))	53.3	-23.4
GATCAGCTCTCTGATC ((((((....))))))	49.3	-36.9
GGTGGCGGAAACGCCGTC (..((((....))))..)	45.1	-10.1
GGTGAACGAAAGTTACC (((.(((....))))))	40.6	-23.4
GATCCTAGAAAGGATC ((((((....))))))	48.5	-30.6
GTTGAGGGAAACCTCAGC (.(((((....))))).)	46.3	-25.4
GATCTCTTGGAGATC ((((((...))))))	54.4	-37.8
GACTCCGAAAGGACCGTC ((((((....)))..)))	29.7	-13.8
GGGGTTGGAAACAGCCTC (.((.((....)).)).)	39.1	-21.6
GCGGGGCGAAAGCGCAGC ((.(.((....)).).))	59.5	-23.5
GATCGCCCTAGCGATC ((((((....))))))	69.1	-34.4
GTGGATGGAAACGTTCAC (((.(.(....).).)))	32.4	-16.7
GCTTTGCGAAAGCTACGC ((.(.((....)).).))	45.4	-13.2
GAGAACGAAAGTTCGCTC ((((((....)))..)))	53.6	-19.8
GCGCAGCGAAAGCCGGGC ((.(.((....)).).))	41.2	-8.2
GTCTCTCGAAAGAGGAC (((.(((....))))))	45.1	-24.2
